Here are results for 14 compounds from ChEMBL document CHEMBL1125096, “Synthesis and antitumor activity of 9-[(carbamoyloxy)alkyl]anthracyclines: a novel class of anthracycline derivatives” (1990).

Holding throughout (type): functional, Mus musculus
In assay [1] the test system is L1210 (1565). The experiment in a line: Antitumor activity against L-1210 leukemia cell line in BDF1 mice after injecting 0.25 mg/kg intraperitoneal dose. Put shortly: (§1)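 Female BDF1 mice, five per dose group, inoculated ip with 10^5 viable L-1210 ascites cells. Dosing started the same day: ip, daily, five times a week for 4 weeks or until death. Vehicle was aqueous solution, or propylene glycol suspension if insoluble. Efficacy is expressed as T/C, the ratio of mean survival time of treated to untreated control mice. Survivors at 4 weeks counted as long-term.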

Assay [2] relates to L1210 (1565). The assay can be described thus: Antitumor activity against L-1210 leukemia cell line in BDF1 mice after injecting 2 mg/kg intraperitoneal dose. An outline of the steps:
as §1

In assay [3] the test system is L1210 (1565). The assay can be described thus: Antitumor activity against L-1210 leukemia cell line in BDF1 mice after injecting 0.125 mg/kg intraperitoneal dose. Put shortly:
as §1

Assay [4] relates to L1210 (1565). The assay can be described thus: Antitumor activity against L-1210 leukemia cell line in BDF1 mice after injecting 0.05 mg/kg intraperitoneal dose. Put shortly: as §1
Assay [5] relates to L1210 (1565). The assay can be described thus: Antitumor activity against L-1210 leukemia cell line in BDF1 mice after injecting 1 mg/kg intraperitoneal dose. Put shortly:
as §1

For assay [6], the system named is L1210 (1565). The experiment in a line: Antitumor activity against L-1210 leukemia cell line in BDF1 mice after injecting 16 mg/kg intraperitoneal dose. Put shortly: as §1
Assay [7] has as its system L1210 (1565). The assay can be described thus: Antitumor activity against L-1210 leukemia cell line in BDF1 mice after injecting 4 mg/kg intraperitoneal dose. Put shortly: as §1
The test system of assay [8] is L1210 (1565). The assay can be described thus: Antitumor activity against L-1210 leukemia cell line in BDF1 mice after injecting 0.5 mg/kg intraperitoneal dose. Put shortly:
as §1

As to `C[C@@H]1OC(O[C@H]2C[C@](O)([C@@H](C)OC(=O)Nc3ccccc3)Cc3c(O)c4c(c(O)c32)C(=O)c2ccccc2C4=O)C[C@H](N)[C@@H]1O.Cl` (some centres undefined), the T/C (as a rule, the result in the treated group divided by that in the control group, in per cent) in assay [1] was found to be 420%. In assay [2], `C[C@H]1C[C@H](N)C[C@H](O[C@H]2C[C@](O)(COC(=O)Nc3ccccc3)Cc3c(O)c4c(c(O)c32)C(=O)c2ccccc2C4=O)O1.Cl` registered a T/C of 500%.

In assay [3], `C[C@@H]1OC(O[C@H]2C[C@](O)([C@H](C)OC(=O)Nc3ccccc3)Cc3c(O)c4c(c(O)c32)C(=O)c2ccccc2C4=O)C[C@H](N)[C@H]1O.Cl` (some centres undefined) yielded a T/C of 400%. The compound `CC(=O)[C@]1(O)Cc2c(O)c3c(c(O)c2[C@@H](O[C@H]2C[C@@H](N)[C@H](O)[C@H](C)O2)C1)C(=O)c1ccccc1C3=O.Cl` returned a T/C in assay [4] of 230%. In the case of `CC1OC(O[C@H]2C[C@](O)([C@@H](C)OC(=O)Nc3ccccc3)Cc3c(O)c4c(c(O)c32)C(=O)c2ccccc2C4=O)CC(N)C1O.Cl` (some centres undefined), the T/C in assay [5] was found to be 280%. The compound `CC1OC(O[C@H]2C[C@](O)(COC(=O)Nc3ccccc3)Cc3c(O)c4c(c(O)c32)C(=O)c2ccccc2C4=O)CC(N)C1OCc1ccccc1.Cl` (some centres undefined) displayed a T/C in assay [6] of 470%. `CC1OC(O[C@H]2C[C@](O)(COC(=O)Nc3ccc([N+](=O)[O-])cc3)Cc3c(O)c4c(c(O)c32)C(=O)c2ccccc2C4=O)CC(N)C1O.Cl` (some centres undefined) had a T/C in assay [7] of 210%. In assay [2], `COc1ccc(NC(=O)OC[C@]2(O)Cc3c(O)c4c(c(O)c3[C@@H](OC3CC(N)C(O)C(C)O3)C2)C(=O)c2ccccc2C4=O)cc1.Cl` (some centres undefined) registered a T/C of 230%. As to `CNC(=O)OC[C@]1(O)Cc2c(O)c3c(c(O)c2[C@@H](OC2CC(N)C(O)C(C)O2)C1)C(=O)c1ccccc1C3=O.Cl` (some centres undefined), the T/C in assay [7] was found to be 280%.

Take `CC1OC(O[C@H]2C[C@](O)(COC(=O)Nc3ccc(Cl)cc3)Cc3c(O)c4c(c(O)c32)C(=O)c2ccccc2C4=O)CC(N)C1O.Cl` (some centres undefined): the T/C in assay [2] worked out at 370%. Regarding `C[C@@H]1O[C@@H](O[C@H]2C[C@](O)(COC(=O)Nc3ccccc3)Cc3c(O)c4c(c(O)c32)C(=O)c2ccccc2C4=O)C[C@@H](N)[C@@H]1O.Cl` (stereo in doubt; 8a), the T/C in assay [2] (2 mg/kg) amounted to 380%.

In assay [2] (2 mg/kg), `CO[C@H]1[C@H](N)C[C@H](O[C@H]2C[C@](O)(COC(=O)Nc3ccccc3)Cc3c(O)c4c(c(O)c32)C(=O)c2ccccc2C4=O)O[C@H]1C.Cl` (stereo in doubt; 19) yielded a T/C of 230%. As to `COc1cccc2c1C(=O)c1c(O)c3c(c(O)c1C2=O)C[C@@](O)(C(C)=O)C[C@@H]3O[C@H]1C[C@H](N)[C@H](O)[C@H](C)O1.Cl` [DAUNORUBICIN HYDROCHLORIDE], in assay [8], the T/C is reported as 290%. In turn, `COc1cccc2c1C(=O)c1c(O)c3c(c(O)c1C2=O)C[C@@](O)(C(=O)CO)C[C@@H]3O[C@H]1C[C@H](N)[C@H](O)[C@H](C)O1.Cl` [DOXORUBICIN HYDROCHLORIDE] came in with a T/C in assay [2] of 330%.
